Series [1] is described as follows: Antioxidant activity of the compound assessed as reduction in absorbance of DPPH after 60 mins incubation at 1000 uM by DPPH radical scavenging /microplate assay. It counts as physicochemical. To be noted: 1 h. In a few lines:
(§1)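 DPPH radical prepared in methanol. Test compounds and standards made as 10 mM DMSO stocks, diluted in methanol, and tested at […]; final DMSO […]. Samples mixed with DPPH in triplicate, kept at 37 °C protected from light, and read at 519 nm after 30 and 60 min. % scavenging = (Abs control − Abs sample)/Abs control × 100.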
A general note: The DPPH test is a chemical assay of radical scavenging.

The nature of series [2]: Antioxidant activity of the compound assessed as reduction in absorbance of DPPH after 60 mins incubation at 100 uM by DPPH radical scavenging /microplate assay. It counts as physicochemical. To be noted: 1 h. The method, boiled down:
as §1

A short description of series [3]: Antioxidant activity of the compound assessed as reduction in absorbance of DPPH after 60 mins incubation at 300 uM by DPPH radical scavenging /microplate assay. The format is physicochemical. As to conditions: 1 h. The method, boiled down: as §1
Series [4] is described as follows: In vitro photoprotection of the compound assessed as UVA to UVB ratio by Optometric 290S analyzer. In a few lines:
(§2)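 Transmittance scans were taken from 290 to 400 nm at 2 nm intervals and compared against a reference scan. SPF, UVA protection factor and UVA/UVB ratio were calculated from the transmittance data.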

Series [5] can be described thus: In vitro photoprotection of the compound assessed as sun protection factor by Optometric 290S analyzer. In a few lines: as §2
Series [6] can be described thus: In vitro photoprotection of the compound assessed as UVA protection factor by Optometric 290S analyzer. The method, boiled down:
as §2

The nature of series [7]: Antioxidant activity of the compound assessed as reduction in absorbance of DPPH after 60 mins incubation at 35 uM by DPPH radical scavenging /microplate assay. The format is physicochemical. As to conditions: 1 h. In a few lines:
as §1

The nature of series [8]: Antioxidant activity of the compound assessed as reduction in absorbance of DPPH after 60 mins incubation by DPPH radical scavenging /microplate assay. The format is physicochemical. The method, boiled down: as §1

Here are results for 13 compounds from ChEMBL document CHEMBL3351296, “Synthesis, antioxidant and photoprotection activities of hybrid derivatives useful to prevent skin cancer” (Bioorg Med Chem, 2014).

With `COc1ccc(/C=C/C=N/NC(=O)c2ccc(O)cc2)cc1`, the “inhibition (INH)” value is 2.8% in series [1], -1.5% in series [2], -2.6% in series [3] and -3.4% in series [7]. The Ratio in series [4] was determined as 1.1. The SPF in series [5] was 2. In addition, in series [6], the UVAPF came to 2.

Take `CCCCC(CC)COC(=O)C=Cc1ccc(OC)cc1` (configuration not stated): the SPF in series [5] came to 13.

On to `CC(C)(C)c1ccc(C(=O)N/N=C/c2ccc(O)cc2)cc1`, for which the “inhibition (INH)” value is 38.7% in series [1], 15% in series [2], 28.9% in series [3] and 10.2% in series [7]. Also, the Ratio in series [4] is 0.8. The SPF in series [5] amounted to 2. The UVAPF in series [6] came to 2.

For the compound `O=C(N/N=C/c1cc(O)cc(O)c1)c1ccc(O)cc1`, the “inhibition (INH)” value in series [1] amounted to 34.2%; in series [2], 11.2%; in series [3] it was 26.5%; in series [7], 5.6%. Besides, the Ratio in series [4] turned out to be 0.6. Besides, the SPF in series [5] turned out to be 5. In addition, the UVAPF in series [6] came out at 4.

Take `COc1ccc(C(=O)c2ccccc2)c(O)c1`: the Ratio in series [4] came out at 0.6. For the same compound, the SPF in series [5] came to 1.

What is called IC50 is the concentration needed to halve the response being measured. Consider `COc1cc(/C=C/C=N/NC(=O)c2ccc(O)cc2)ccc1O`, for which the “inhibition (INH)” value in series [1] is recorded as 75.5%; in series [2], 56.7%; in series [3] it was 77.2%; in series [7], 34.8%. In addition, the Ratio in series [4] was determined as 1.2. For the same compound, the IC50 in series [8] is 88.2 µM. Also, in series [5], the SPF came to 2. For the same compound, in series [6], the UVAPF is 2.

With `O=C1O[C@H]([C@@H](O)CO)C(O)=C1O` [ASCORBIC ACID], the “inhibition (INH)” value was found to be 81.2% in series [1], 77.9% in series [2], 80.7% in series [3] and 18.8% in series [7]. For the same compound, in series [8], the half-maximal inhibitory concentration (IC50) was determined as 64.2 µM.

Turning to `COc1ccc(C(=O)CC(=O)c2ccc(C(C)(C)C)cc2)cc1`, in series [4], the Ratio was 1.8. Moreover, in series [6], the UVAPF is 39.

In the case of `O=C(N/N=C/c1ccc(O)cc1)c1ccc(O)cc1`, the “inhibition (INH)” value in series [1] is given as 65%; in series [2], 38%; in series [3] it was 54.4%; in series [7] it was 18.4%. In addition, the Ratio in series [4] was 0.8. In addition, the IC50 in series [8] came to 275 µM. Further, in series [5], the SPF was 3. In addition, the UVAPF in series [6] came to 2.

Consider `COc1cc(/C=C/C=N/NC(=O)c2ccc(C(C)(C)C)cc2)ccc1O`, for which the “inhibition (INH)” value in series [1] was 76.1%; in series [2], 45.6%; in series [3], 75.1%; in series [7], 20%. Also, in series [4], the Ratio turned out to be 1.1. The IC50 in series [8] is 110 µM. Further, the SPF in series [5] worked out at 2. In series [6], the UVAPF came out at 2.

In the case of `Oc1ccc(/C=C/c2cc(O)cc(O)c2)cc1` [RESVERATROL], the “inhibition (INH)” value in series [1] stood at 73.8%; in series [2], 45.5%; in series [3], 71.3%; in series [7], 20.5%. Besides, the Ratio in series [4] was found to be 0.6. Besides, the IC50 in series [8] was 110 µM. Besides, the SPF in series [5] was 2. The UVAPF in series [6] amounted to 2.

As for `CC(C)(C)c1ccc(C(=O)N/N=C/c2cc(O)cc(O)c2)cc1`, the “inhibition (INH)” value in series [1] was determined as 31.3%; in series [2], 10.9%; in series [3], 20.1%; in series [7], 7%. In addition, in series [4], the Ratio was determined as 0.6. Besides, in series [5], the SPF worked out at 4. In addition, in series [6], the UVAPF was determined as 3.

As to `COc1ccc(/C=C/C=N/NC(=O)c2ccc(C(C)(C)C)cc2)cc1`, the inhibition (INH) was -7.1% in series [1], -8.3% in series [2], -5.6% in series [3] and -6.6% in series [7]. Besides, in series [4], the Ratio was 1. For the same compound, the SPF in series [5] came out at 4. The UVAPF in series [6] was found to be 4.
